Experimental findings from ChEMBL document CHEMBL1135284 (Bioorg Med Chem Lett, 2002) are described below.

Series [1] concerns Rattus norvegicus. Nature of the series: Mean occlusion time after (iv) bolus dose of 0.75 mg/kg followed by an infusion of 50 ug/kg/min was determined in rat arterial thrombosis model. Format: functional.
Series [2] relates to Rattus norvegicus. Nature of the series: Thrombin time was determined after (iv) bolus dose of 0.75 mg/kg followed by an infusion of 50 ug/kg/min in rat arterial thrombosis model. The class given is functional.
Series [3] relates to Rattus norvegicus. Nature of the series: Activated partial thromboplastin time was determined after (iv) bolus dose of 0.75 mg/kg followed by an infusion of 50 ug/kg/min in rat arterial thrombosis model. The class given is functional.
Series [4] is described as follows: Oral bioavailability. The class given is ADME, organism-based. Particulars: rat, in vivo. The method, boiled down:
(§1)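 Conscious rats dosed by oral route (30 mg/kg) and iv bolus (0.15 mg/kg). Thrombin time tracked over time after each dose. %F derived by comparing areas under the TT-versus-time curves for the two routes.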

Series [5] in a line: Bioavailability was reported. Particulars: rat, in vivo. Format: ADME, organism-based. Put shortly: as §1

In the case of `N=C(N)c1ccc(CNC(=O)[C@@H]2CC[C@H]3CN(S(=O)(=O)CC(c4ccccc4)c4ccccc4)CC(=O)N32)cc1`, the MOT in series [1] is recorded as greater than 60 min. The TT in series [2] came to 636 s. The aPTT in series [3] stood at 74 s.

The molecule `Nc1ccc(CNC(=O)[C@@H]2CC[C@H]3CN(S(=O)(=O)CC(c4ccccc4)c4ccccc4)CC(=O)N32)cn1` displayed an MOT in series [1] of 30 min. The molecule further registered a TT in series [2] of 51 s. Further, the aPTT in series [3] was 19 s.

As usually defined, the bioavailability is dose-corrected exposure relative to a reference, in per cent. Take `N/C(=N\O)N1CCC(CNC(=O)[C@@H]2CC[C@H]3CN(S(=O)(=O)Cc4ccccc4)CC(=O)N32)CC1`: the bioavailability in series [4] is roughly 0.5%.

Consider `N/C(=N/O)N1CCC(CNC(=O)[C@@H]2CC[C@H]3CN(S(=O)(=O)CC(c4ccccc4)c4ccccc4)CC(=O)N32)CC1`, for which, in series [4], the bioavailability came to 0.7%. This molecule had an MOT in series [1] of 45 min. Besides, in series [2], the TT was 148 s. Besides, in series [3], the aPTT was 26 s.

In series [1], `Cc1cc(C(=N)N)ccc1CNC(=O)[C@@H]1CC[C@H]2CN(S(=O)(=O)C(c3ccccc3)c3ccccc3)CC(=O)N21` yielded an MOT greater than 60 min. Further, the TT in series [2] came out at 354 s. In series [3], this molecule had an aPTT of 42 s.

On to `N=C(N)[C@H]1CC[C@H](CNC(=O)[C@@H]2CC[C@H]3CN(S(=O)(=O)C(c4ccccc4)c4ccccc4)CC(=O)N32)CC1`, for which the bioavailability in series [4] was 0.1%. Also, the MOT in series [1] is on record as 44 min. The TT in series [2] amounted to 724 s. The molecule further returned an aPTT in series [3] of 54 s.

In the case of `N/C(=N/O)N1CCC(CNC(=O)[C@@H]2CC[C@H]3CN(S(=O)(=O)C(c4ccccc4)c4ccccc4)CC(=O)N32)CC1`, the bioavailability in series [4] worked out at 1.9%. In addition, the MOT in series [1] stood at 46 min. The molecule also had a TT in series [2] of 230 s. Moreover, the aPTT in series [3] was determined as 28 s.

Consider `N[C@H]1CC[C@H](CNC(=O)[C@@H]2CC[C@H]3CN(S(=O)(=O)CC(c4ccccc4)c4ccccc4)CC(=O)N32)CC1`, for which the bioavailability in series [5] amounted to 1.5%. Moreover, the MOT in series [1] worked out at 37 min. Further, the TT in series [2] is 150 s. Further, the aPTT in series [3] is reported as 35 s.

For the molecule `N=C(N)N1CCC(CNC(=O)[C@@H]2CC[C@H]3CN(C(=O)CC(c4ccccc4)c4ccccc4)CC(=O)N32)CC1`, the MOT in series [1] is 21 min. Besides, the TT in series [2] is 85 s. The aPTT in series [3] stood at 29 s.

Molecule `N/C(=N/O)N1CCC(CNC(=O)[C@@H]2CC[C@H]3CN(C(=O)CC(c4ccccc4)c4ccccc4)CC(=O)N32)CC1` displayed an MOT in series [1] of 35 min. Further, the TT in series [2] was determined as 63 s. Besides, the aPTT in series [3] is given as 23 s.

With `N=C(N)c1ccc(CNC(=O)[C@@H]2CC[C@H]3CN(S(=O)(=O)C(c4ccccc4)c4ccccc4)CC(=O)N32)cc1`, in series [1], the MOT is 51 min. Moreover, in series [2], the TT is given as 631 s. In series [3], this molecule showed an aPTT of 54 s.

Regarding `N=C(N)c1ccc(CNC(=O)[C@@H]2CC[C@H]3CN(S(=O)(=O)Cc4ccccc4)CC(=O)N32)cc1`, the bioavailability in series [4] is roughly 0.5%.

For the molecule `N=C(N)N1CCC(CNC(=O)[C@@H]2CC[C@H]3CN(S(=O)(=O)C(c4ccccc4)c4ccccc4)CC(=O)N32)CC1`, the MOT in series [1] came out at 52 min. The molecule further registered a TT in series [2] of 154 s. Moreover, the aPTT in series [3] is listed as 28 s.

`N/C(=N/O)N1CCC(CNC(=O)[C@@H]2CC[C@H]3CN(S(=O)(=O)CCc4ccccc4)CC(=O)N32)CC1` displayed a bioavailability in series [4] of 2.7%. The MOT in series [1] came out at 49 min. In addition, the TT in series [2] is 146 s. In series [3], this molecule returned an aPTT of 25 s.

In series [4], `N=C(N)N1CCC(CNC(=O)[C@@H]2CC[C@H]3CN(S(=O)(=O)CC(c4ccccc4)c4ccccc4)CC(=O)N32)CC1` displayed a bioavailability of 2.2%. The molecule also gave an MOT in series [1] of 36 min. In series [2], this molecule showed a TT of 214 s. This molecule also showed an aPTT in series [3] of 35 s.

`N[C@H]1CC[C@H](CNC(=O)[C@@H]2CC[C@H]3CN(S(=O)(=O)C(c4ccccc4)c4ccccc4)CC(=O)N32)CC1`: in series [1], the MOT was greater than 60 min. The molecule also displayed a TT in series [2] of 216 s. For the same molecule, the aPTT in series [3] is 44 s.

Regarding `Cc1nc(N)ccc1CNC(=O)[C@@H]1CC[C@H]2CN(S(=O)(=O)C(c3ccccc3)c3ccccc3)CC(=O)N21`, the MOT in series [1] is greater than 60 min. The TT in series [2] was 102 s. In series [3], the aPTT turned out to be 27 s.
